# Measured values reported in ChEMBL document CHEMBL1147951, “Synthesis and antimicrobial activity of symmetrical two-tailed dendritic tricarboxylato amphiphiles” (2007).
# Key:
# Type in all cases: functional
# Candida albicans = assay: Antimicrobial activity against Candida albicans by broth microdilution assay
# Procedure, shortened: (§1)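 Compounds were dissolved in aqueous triethanolamine (stock pH 8–9) and serially diluted twofold in 1/10-strength BHI broth + 0.2% sucrose. Inocula were adjusted with buffered saline gelatin to McFarland No. 1; for A. niger, spores were scraped from PDA. Plates were incubated at 30 °C and turbidity was scored visually on day 4. MIC, run in triplicate, was the lowest concentration giving a prominent visible decrease in turbidity.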
# [1] = test system: Lactiplantibacillus plantarum; assay: Antimicrobial activity against Lactobacillus plantarum by broth microdilution assay
# Procedure, shortened: (§2)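 Strains were L. plantarum ATCC 14917, precultured in TSB, and M. smegmatis ATCC 607, precultured in Middlebrook 7H9. Inocula were diluted with buffered saline gelatin to McFarland No. 1. Twofold dilutions of compound in aqueous triethanolamine were made in 1/10-strength BHI broth + 0.2% sucrose and mixed with an equal volume of inoculum. Plates were incubated at 30 °C and scored visually for turbidity on day 4. MIC was determined in triplicate.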
# Klebsiella pneumoniae = assay: Antimicrobial activity against Klebsiella pneumoniae by broth microdilution assay
# Procedure, shortened: (§3)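 Strains were E. coli strain C (ATCC 13706) and K. pneumoniae ATCC 4352, grown from a single colony in 1/10-strength BHI broth + 0.2% sucrose and adjusted with buffered saline gelatin to McFarland No. 1. Twofold dilution series of compound in triethanolamine/water used doubled medium and inoculum volumes. Plates were incubated at 37 °C and turbidity was scored visually on day 7. MIC, run in triplicate, was the lowest concentration giving a prominent visible turbidity decrease.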
# Saccharomyces cerevisiae = assay: Antimicrobial activity against Saccharomyces cerevisiae by broth microdilution assay; procedure, shortened: as §1
# [2] = test system: Mycolicibacterium smegmatis; assay: Antimicrobial activity against Mycobacterium smegmatis by broth microdilution assay; procedure, shortened: as §2
# Escherichia coli = assay: Antimicrobial activity against Escherichia coli by broth microdilution assay; procedure, shortened: as §3
# Aspergillus niger = assay: Antimicrobial activity against Aspergillus niger by broth microdilution assay; procedure, shortened: as §1
# Cryptococcus neoformans = assay: Antimicrobial activity against Cryptococcus neoformans by broth microdilution assay; procedure, shortened: as §1
# Micrococcus luteus = assay: Antimicrobial activity against Micrococcus luteus by broth microdilution assay; procedure, shortened: as §1
# Staphylococcus aureus [3] = assay: Antimicrobial activity against Staphylococcus aureus by broth microdilution assay
# Procedure, shortened: (§4)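 Twofold dilution series of amphiphile (dissolved in aqueous triethanolamine, pH 8–9) in 1/10-strength Brain Heart Infusion Broth with 0.2% sucrose. Inoculum from a single-colony broth culture, diluted with buffered saline gelatin to No. 1 McFarland turbidity. Incubated at 30 °C; turbidity scored visually on day 4. MIC = lowest concentration giving a prominent visible decrease in turbidity; triplicate.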
# Staphylococcus aureus [4] = assay: Antimicrobial activity against methicillin-resistant Staphylococcus aureus by broth microdilution assay; procedure, shortened: as §4
SMILES,MIC (Candida albicans) [µM],MIC [1] [µM],MIC (Klebsiella pneumoniae) [µM],MIC (Saccharomyces cerevisiae) [µM],MIC [2] [µM],MIC (Escherichia coli) [µM],MIC (Aspergillus niger) [µM],MIC (Cryptococcus neoformans) [µM],MIC (Micrococcus luteus) [µM],MIC (Staphylococcus aureus [3]) [µM],MIC (Staphylococcus aureus [4]) [µM]
CCCCCCCCCCC(CCCCCCCCCC)NC(=O)NC(CCC(=O)O)(CCC(=O)O)CCC(=O)O,> 11000,5300,> 11000,2700,330,2700,11000,15,> 11000,–,–
CCCCCCCCCCN(CCCCCCCCCC)C(=O)NC(CCC(=O)O)(CCC(=O)O)CCC(=O)O,> 11000,11000,> 1000,2700,680,2700,11000,62,11000,> 11000,11000
CCCCCCCCCCCC(CCCCCCCCCCC)NC(=O)NC(CCC(=O)O)(CCC(=O)O)CCC(=O)O,> 10000,10000,> 10000,1300,640,2500,10000,7.2,> 10000,> 10000,–
CCCCCCCCCC(CCCCCCCCC)NC(=O)NC(CCC(=O)O)(CCC(=O)O)CCC(=O)O,> 11000,5600,> 11000,2800,350,350,2800,64,> 11000,–,–
CCCCCCCCCCCCC(CCCCCCCCCCCC)NC(=O)NC(CCC(=O)O)(CCC(=O)O)CCC(=O)O,> 9800,9800,> 9800,610,1200,2400,9800,6.9,> 9800,> 9800,–
CCCCCCCN(CCCCCCC)C(=O)NC(CCC(=O)O)(CCC(=O)O)CCC(=O)O,1600,6400,> 1200,800,3200,3200,800,1200,6400,> 13000,3200
CCCCCCCCCCCCCCCCCCCCNC(=O)NC(CCC(=O)O)(CCC(=O)O)CCC(=O)O,2700,1400,250,120,62,62,680,2700,> 11000,1400,1400
CCCCCCCCCCCN(CCCCCCCCCCC)C(=O)NC(CCC(=O)O)(CCC(=O)O)CCC(=O)O,> 10000,10000,> 950,5200,650,2600,10000,> 950,10000,> 10000,10000
CCCCCCCCC(CCCCCCCC)NC(=O)NC(CCC(=O)O)(CCC(=O)O)CCC(=O)O,740,5900,> 12000,3000,1500,1500,5900,270,> 12000,–,–
CCCCCCCCCCCCCCCCCCCCCCNC(=O)NC(CCC(=O)O)(CCC(=O)O)CCC(=O)O,2600,950,470,30,120,120,5200,5200,> 10000,1300,1300
CCCCCCCC(CCCCCCC)NC(=O)NC(CCC(=O)O)(CCC(=O)O)CCC(=O)O,3100,6200,> 12000,6200,3100,3100,6200,1100,> 12000,–,–
CCCCCCCCCCCCCCNC(=O)NC(CCC(=O)O)(CCC(=O)O)CCC(=O)O,1600,6400,290,580,580,290,6400,1600,> 13000,6400,6400
CCCCCCCCCN(CCCCCCCCC)C(=O)NC(CCC(=O)O)(CCC(=O)O)CCC(=O)O,> 12000,12000,> 1000,720,1400,1400,5800,260,12000,> 12000,12000
CCCCCCCCCCCCCCCCCCNC(=O)NC(CCC(=O)O)(CCC(=O)O)CCC(=O)O,1400,1400,260,130,33,130,1400,90,> 12000,1400,720
CCCCCCCCCCCCCCCCNC(=O)NC(CCC(=O)O)(CCC(=O)O)CCC(=O)O,47,6100,280,550,140,140,3000,47,> 12000,760,6100
CCCCCCCCN(CCCCCCCC)C(=O)NC(CCC(=O)O)(CCC(=O)O)CCC(=O)O,190,1500,> 1100,380,1500,760,380,550,3000,> 12000,3000
